Screening data from PubChem.
APJ ag: agonists of human APJ apelin receptor; CHO-K1 APJ PathHunter beta-arrestin, luminescence; 0% DMSO wells, 100% apelin; 330,000 compounds, 0.11% hits; activation, % at 20 µM; AID 2520;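 active = activation more than six SD over the plate average, tested at 20 µM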
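Test system – PathHunter CHO-K1 APJ (AGTRL-1) beta-arrestin reporter cells · Input – 1000 cells/well · Compound – single test compound dose, 20 µM final, 1% DMSO · Times – compound stimulation 90 min at 25 °C, detection 60 min · Technique – beta-gal luminescence · Read-out basis – APJ–arrestin association signal · Control set – negative DMSO alone, positive Apelin-13 at 10 nM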
CCR6 antag: blocks CCL20-driven beta-arrestin recruitment at human CCR6; P51684; CHO-K1 CCR6 PathHunter beta-arrestin, luminescence, CCL20-stimulated; inhibition, % at 20 µM; 340,000 compounds, 0.49% hits;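 active = compounds whose inhibition of the agonist-driven luminescence signal at 20 µM reaches about 50%, limit read from the data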;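 also: cells stimulated with CCL20 at 14 nM final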
EBI2 block: blocks human EBI2 receptor beta-arrestin signaling; EBI2 beta-arrestin recruitment, luminescence, 7a,25-OHC stimulated; P32249; AID 651636; 360,000 compounds, 0.81% hits; inhibition, % at 5 µM; in the data active = inhibition above about 38%;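 also: enzyme fragment complementation signal reports receptor beta-arrestin coupling in cells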
Beta2AR agonist: agonists of human beta-2 adrenergic receptor inducing internalization; 340,000 compounds, 0.43% hits; Am2.2-beta2AR cells, FAP receptor internalization, flow cytometry; P07550; response, % (concentration not given with the values);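 active = response above a set limit, near 3 SD of response in nonfluorescent compounds, cut at about 42% in these data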
Target sequence (P07550 whole entry, looked up): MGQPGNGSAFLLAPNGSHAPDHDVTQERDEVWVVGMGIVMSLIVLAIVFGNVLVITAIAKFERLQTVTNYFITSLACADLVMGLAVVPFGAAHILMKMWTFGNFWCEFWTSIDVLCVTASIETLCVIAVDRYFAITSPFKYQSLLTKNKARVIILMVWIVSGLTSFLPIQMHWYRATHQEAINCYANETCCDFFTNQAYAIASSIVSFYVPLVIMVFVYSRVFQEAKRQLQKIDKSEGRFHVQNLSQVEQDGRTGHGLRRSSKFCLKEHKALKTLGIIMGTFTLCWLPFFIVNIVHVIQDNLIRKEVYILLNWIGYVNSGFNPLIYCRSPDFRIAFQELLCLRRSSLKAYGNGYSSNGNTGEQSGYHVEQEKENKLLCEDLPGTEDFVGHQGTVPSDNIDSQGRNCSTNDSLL
APJ antagonist: antagonists of human APJ apelin receptor; CHO-K1 APJ beta-arrestin complementation, luminescence; 330,000 compounds, 0.32% hits; inhibition, % at 20 µM; P35414;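 active = inhibition above about 40% at 20 µM, limit read from the data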;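 also: cells challenged with 10 nM apelin-13 agonist together with compound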
CXCR6 block: inhibitors of human CXCR6 receptor | O00574 | CHO-K1 PathHunter CXCR6 beta-arrestin, luminescence | inhibition, % at 20 µM | 360,000 compounds, 0.36% hits; in the data active = inhibition above about 34%, passing the limit was not always enough;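 also: antagonist mode with CXCL16 agonist at 10 nM final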
Target sequence (O00574 whole entry, looked up): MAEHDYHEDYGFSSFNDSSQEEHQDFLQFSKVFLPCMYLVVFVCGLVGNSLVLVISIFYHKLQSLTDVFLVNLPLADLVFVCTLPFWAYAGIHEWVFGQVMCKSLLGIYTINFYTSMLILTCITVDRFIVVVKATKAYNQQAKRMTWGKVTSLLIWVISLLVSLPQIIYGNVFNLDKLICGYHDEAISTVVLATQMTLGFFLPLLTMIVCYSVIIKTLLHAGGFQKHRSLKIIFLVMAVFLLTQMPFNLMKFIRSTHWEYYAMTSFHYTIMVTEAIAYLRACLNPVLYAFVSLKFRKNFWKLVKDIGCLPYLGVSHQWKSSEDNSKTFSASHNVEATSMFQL
Each line names hits and unclear results; the compound was inactive in the other large screens; ! = repeats disagree. Most compounds without a hit are left out; they make up all but 1.8% or so of the library.

COc1ccc(CN(C(=S)Nc2ccccc2)C2CC(=O)N(c3ccc(F)cc3)C2=O)cc1 (configuration not stated)	none
COc1ccc(C(=O)C(C)OC(=O)c2cccc(S(=O)(=O)Nc3cc(Cl)c(OC)cc3OC)c2)cc1 (configuration not stated)	EBI2 block 37
COc1cc(-c2cc(C(=O)Nc3ccncc3)c3ccccc3n2)cc(OC)c1OC	none
C=C(CN(C)C)C(=O)c1cc(C)ccc1C	CCR6 antag 108, CXCR6 block 96 (no result: APJ ag, APJ antagonist)
CCc1ccc(S(=O)(=O)/N=C2\C=C(Nc3ccc(O)cc3)C(=O)c3ccccc32)cc1	CCR6 antag 57, Beta2AR agonist 45, CXCR6 block 41
N=c1c(C(=O)NCc2ccccc2)cc2c(=O)n3ccccc3nc2n1Cc1ccco1	none
S=C(NCCc1ccccn1)Nc1ccc(Cl)c(Cl)c1	Beta2AR agonist 53
O=C(Cn1ccc2ccccc2c1=O)Nc1ccc2c(c1)OCO2	CCR6 antag 69
COC(=O)c1cc(C)nc2c1C(=O)C(=O)C=C2N1CCOCC1	Beta2AR agonist 61
CCOC(=O)C1CCCN(C(=O)COc2ccc(C(=O)c3ccccc3)cc2)C1 (configuration not stated)	none
N=C1S/C(=C\c2ccc(-c3cccc(Cl)c3)o2)C(=O)N1c1nccs1	CCR6 antag 82, EBI2 block 67, CXCR6 block 54 (no result: APJ ag, APJ antagonist)
Clc1ccc2c(N/N=C/c3ccc(Br)cc3)ccnc2c1	Beta2AR agonist 61 (no result: APJ ag, APJ antagonist)
O=C1CNC(=S)N1c1nc(-c2ccccc2)cs1	none
COc1ccccc1NC(=O)c1cc2c(CO)cnc(C)c2oc1=Nc1ccccc1	none
CCN(CC)C(=O)c1cccc(-c2csc(C(O)c3ccc(F)c(F)c3)n2)c1 (configuration not stated)	none (no result: APJ ag, CCR6 antag, Beta2AR agonist, APJ antagonist)
CC1=NNC(=O)/C1=C\c1cn(-c2ccccc2)nc1-c1ccc(Cl)cc1	APJ ag 38, EBI2 block 91, Beta2AR agonist 108
CN(C)CCOC1c2ccccc2CCc2ccc3ccccc3c21 (configuration not stated)	none
CSCC[C@H](NC(=O)c1cccc(S(=O)(=O)N2CCCCC2)c1)c1nc2ccccc2[nH]1	none
O=C(COc1ccccc1)N(Cc1cccc(F)c1)C1CCS(=O)(=O)C1 (configuration not stated)	none
CCc1ccc(S(=O)(=O)/N=C2\C=C(Nc3cccc(C(=O)O)c3)C(=O)c3ccccc32)cc1	none
O=C(COC(=O)c1ccccc1)c1ccc(S(=O)(=O)N2CCCCC2)cc1	none
O=C(CN1C(=O)/C(=C\c2ccccc2Br)Oc2ccccc21)NCCCN1CCOCC1	CCR6 antag 68
COc1ccc(C(O)c2nc(-c3cccc(CO)c3)cs2)cc1 (configuration not stated)	none (no result: APJ ag, CCR6 antag, Beta2AR agonist, APJ antagonist)
Cc1ccc(S(=O)(=O)Nc2cccc3ncccc23)s1	CCR6 antag 96, EBI2 block 73, APJ antagonist 91, CXCR6 block 63
N=c1c(C(=O)NCc2ccc(F)cc2)cc2c(=O)n3ccccc3nc2n1Cc1ccco1	APJ antagonist 49
O=[N+]([O-])c1ccc(Sc2cccc[n+]2[O-])c2nonc12	CCR6 antag 115, EBI2 block 58, CXCR6 block 110 (no result: APJ ag, APJ antagonist)
Cc1cccc(NC2=C/C(=N/S(=O)(=O)c3cccs3)c3ccccc3C2=O)c1	CCR6 antag 53 (no result: APJ ag, APJ antagonist)
COc1cc(/C=N/NC(=O)c2nc(-c3ccccc3)n(-c3ccccc3)n2)ccc1O	none
COC(CNC(=O)c1ccc2c3c(onc13)-c1ccccc1C2=O)OC	Beta2AR agonist 48, CXCR6 block 56 (no result: CCR6 antag)
CCOC(=O)C(=Cc1ccc(OCc2ccc([N+](=O)[O-])cc2)c(OC)c1)C(=O)OCC	EBI2 block 54
Cc1ccccc1/C=N/Nc1ccnc2cc(Cl)ccc12	Beta2AR agonist 48 (no result: APJ ag, APJ antagonist)
O=Cc1cc2ccccc2nc1SCc1ccc(Cl)cc1	Beta2AR agonist 46
COc1ccc(-c2cc3nc(-c4ccccc4)cc(N4CCN(C(=O)c5ccsc5)CC4)n3n2)cc1	none (no result: APJ ag, CCR6 antag, Beta2AR agonist, APJ antagonist)
Cc1ccc(CNc2oc(COc3ccccc3Cl)nc2C#N)cc1	EBI2 block 47
O=[N+]([O-])c1ccc(Nc2ccccc2)c2nonc12	CCR6 antag 51, APJ antagonist 52
Cc1ccc(NC2=C/C(=N\S(=O)(=O)c3cccs3)c3ccccc3C2=O)c(C)c1	CCR6 antag 59, Beta2AR agonist 64
COc1ccc(C(C)=O)cc1COC(=O)c1ccc(C)c(S(=O)(=O)N2CCOCC2)c1	none
O=C(/C=C/c1cccc([N+](=O)[O-])c1)N1CCN(c2ccccn2)CC1	none
CC[C@H]1c2[nH]c3ccccc3c2C[C@H]2C(=O)N(c3ccc(F)cc3)C(=O)N21	EBI2 block 48
COc1ccc(CCNC(=O)CCc2ccc(OC)cc2)cc1	none
Cc1ccc(Cl)cc1NC1=C/C(=N\S(=O)(=O)c2cccs2)c2ccccc2C1=O	CCR6 antag 59, Beta2AR agonist 45!
COc1ccc(/C=C2\SC(=N)N(c3nccs3)C2=O)cc1OC	CCR6 antag 59
CNC(=O)c1c(NC(=O)c2nc3ccccc3s2)sc2c1CCC2	CXCR6 block 40 (no result: CCR6 antag)
O=C/C(=C\Nc1ccc(Cl)cn1)c1nc2cc(Cl)ccc2o1	none
CCOc1ccc(Nc2c3ccccc3nc3ccccc23)cc1	Beta2AR agonist 52
O=C(C[C@H]1C[C@H](C(=O)N2CCOCC2)[C@@]2(CCC3CCCC3)c3[nH]c4cc(-c5ccco5)ccc4c3CCN2C1=O)NCCN1CCOCC1	none (no result: APJ ag, APJ antagonist)
Cc1ccc2oc(C(=O)N(C)Cc3ccc(C)o3)c(C)c2c1	none
O=C(COC(=O)c1ccco1)Nc1cc(S(=O)(=O)N2CCCCC2)ccc1Cl	none
CCOC(=O)COc1ccccc1/C=C\[N+](=O)[O-]	CCR6 antag 69, Beta2AR agonist 51, CXCR6 block 45 (no result: APJ ag, APJ antagonist)
c1ccc(N=NC2=NN(c3ccccc3)CS2)cc1	CXCR6 block 42 (no result: APJ ag, CCR6 antag, Beta2AR agonist, APJ antagonist)
COc1ccc(C(=O)OCC(=O)N(C)C2CCS(=O)(=O)C2)cc1Br (configuration not stated)	none
CCCCC[C@@H](C)N1C[C@@H](COCc2ccccc2)Oc2cc(N3CCC[C@H]3COC)ccc2S1(=O)=O	none (no result: APJ ag, CCR6 antag, Beta2AR agonist, APJ antagonist)
CCOC(=O)/C=C/C(=O)OCC(=O)Nc1cccc(Br)c1	Beta2AR agonist 43
Cc1oc2ccc(O)cc2c1C(=O)c1ccc([N+](=O)[O-])cc1	none
CCc1ccc(S(=O)(=O)/N=C2/C=C(Sc3ncn[nH]3)C(=O)c3ccccc32)cc1	Beta2AR agonist 55, CXCR6 block 54 (no result: APJ ag, CCR6 antag, APJ antagonist)
